The series in a line: Plasma concentration in Balb/c mouse at 10 mg/kg, sc administered as single dose using MC/EtOH formulation measured after 7 hrs by LC-MS/MS analysis. The class given is ADME, organism-based. The method, boiled down: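 Female Balb/c mice, fasted 8 h with free water, given a single dose in 0.1 mL vehicle: EO-33 dissolved in EtOH, then aqueous 0.4% methylcellulose added to a final 8% EtOH. Sacrificed under isoflurane at 1, 3, 7, 12 and 24 h (2–3 mice/group). Cardiac blood collected into K-EDTA and plasma stored at −80 °C. LC-MS/MS on 100 µL plasma. AUC0-24h taken from the five time points.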

In the case of `Cc1ccc(CN(Cc2ccc(C(=O)N3CCc4ccc(OS(N)(=O)=O)cc4C3)cc2)Cc2ccco2)s1`, the concentration at 7 h was determined as 15 ng/mL.

The values above are taken from ChEMBL document CHEMBL4396876, “Antisulfatase, Osteogenic, and Anticancer Activities of Steroid Sulfatase Inhibitor EO-33 in Mice” (J Med Chem, 2019).
